Data reported in ChEMBL document CHEMBL1125866, “Aldophosphamide acetal diacetate and structural analogues: synthesis and cytotoxicity studies” (J Med Chem, 1991).

Columns and labels:
[1] = Half-life in […] Phosphate buffer at pH 7.4(37 degrees C); type: ADME
Summary of the method: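 Acetal at 100 μM in 0.05 M phosphate buffer, pH 7.4, shaken at 37 °C without enzyme. Aliquots taken at intervals (typically 2–50 h) and parent drug measured by reverse-phase C-18 HPLC with UV detection at 220 nm. Half-life from linear least-squares regression of pseudo-first-order decay.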

L1210 = assay: Concentration required to reduce the viability of L1210 cells by 50% after 1-h incubation at 37 degrees C; type: functional, cell-based; conditions: Mus musculus, L1210, 1 h
Summary of the method: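 Exposed to at least seven drug concentrations (0.1–300 μM) for 1 h at 37 °C, washed, regrown drug-free 72 h. MTT reduction read at 570 nm. IC50 from concentration–viability plot, average of duplicates.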

carboxylate esterase = assay: Half-life in […] at pH 7.4(37 degrees C) in the presence of pig Liver Carboxylate Esterase; type: ADME, Sus scrofa; conditions: pig liver carboxylate esterase in phosphate buffer
Summary of the method: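 Acetal at 100 μM in 0.05 M phosphate buffer, pH 7.4, at 37 °C with pig liver carboxylate esterase, 2 units per μmol substrate (1 unit hydrolyses 1.0 μmol ethyl butyrate/min at pH 8.0, 25 °C). Samples vortexed, centrifuged, supernatant analysed by C-18 HPLC, UV 220 nm. Half-life by least-squares regression, pseudo-first-order.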

Structure (SMILES)	half-life [1] [h]	IC50 (L1210) [µM]	half-life (carboxylate esterase) [s]
CCN(CC)P(=O)(OCCC(OC(C)=O)OC(C)=O)N(CCCl)CCCl (configuration not stated)	37	78	40
CC(=O)OC(CCOP(N)(=O)N(CCCl)CCCl)OC(C)=O (configuration not stated)	38	0.9	36
CC(=O)OC(CCOP(=O)(N(C)C)N(CCCl)CCCl)OC(C)=O (configuration not stated)	36	> 245	36
CC(=O)OC(CCOP(N)(=O)N(CCCl)CCCl)OC(C)=O.O=S(=O)(O)CCS (configuration not stated)	–	0.9	–
C=CC=O.O=S(=O)(O)CCS	–	168	–
O=P1(N(CCCl)CCCl)NC(OO)CCO1.O=S(=O)(O)CCS (configuration not stated)	–	90	–
CNP(=O)(OCCC(OC(C)=O)OC(C)=O)N(CCCl)CCCl (configuration not stated)	42	38	42
CCNP(=O)(OCCC(OC(C)=O)OC(C)=O)N(CCCl)CCCl (configuration not stated)	40	29	42
C=CC=O [ACROLEIN]	–	48	–
O=P1(N(CCCl)CCCl)NCCCO1 (configuration not stated) [CYCLOPHOSPHAMIDE ANHYDROUS]	–	> 300	–
O=S(=O)(O)CCS [MESNA]	–	> 200	–
O=P1(N(CCCl)CCCl)NC(OO)CCO1 (configuration not stated) [PERFOSFAMIDE]	–	90	–
